# Screens: PubChem, The Scripps Research Institute Molecular Screening Center
# GalR3 antag = GalR3 antagonists in HEK293 cells, primary screen, cell-based, fluorescence readout | Galanin receptor type 3 (Homo sapiens), O60755 | HEK293 GalR3-CNG cAMP membrane potential fluorescence; galR3 body fused to GalR1 C-terminus | inhibition, % at 3 µM | actives 0.44% (n = 360,000) | AID 651719, 2012;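 active = inhibition above the screen-wide average plus 3 SD, cut at about 13% in these data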;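 also: forskolin and galanin both at EC90 stimulate the cells; cAMP rise reported by CNG channel membrane potential dye signal; 0% = forskolin plus galanin with DMSO and 100% = forskolin alone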
# OX1R antag-1 = antagonists of human orexin 1 receptor (OX1R) | Orexin/Hypocretin receptor type 1 (Homo sapiens), O43613 | OX1R-expressing cells, FRET antagonist read-out | inhibition, % at 6.6 µM | actives 1.8% (n = 330,000); in the data active = inhibition mostly above about 38%, no sharp cut-off; inactive = mostly below about 40%;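 also: 0% = agonist challenge alone and 100% = reference antagonist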
# CHO parental Ca = ATP-evoked calcium signal inhibitors, parental CHO, primary screen, counter-screen for OX1R antagonist project, cell-based, fluorescence, Fluo-8 calcium dye; parental CHO-K1, ATP-induced calcium, Fluo-8 fluorescence; inhibition, % at 5.6 µM; actives 0.63% (n = 330,000); AID 463079, 2010;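 active = inhibition above that plate's mean sample inhibition plus 3 SD, cut at about 26% in these data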;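 also: 0% = ATP-challenged DMSO wells and 100% = DMSO wells without ATP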
#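 Test system: untransfected parental CHO cell line. Compound: one dose, 5.6 µM nominal. Detection: intracellular calcium via Fluo-8 no-wash fluorescent dye. Measure: % inhibition. Benchmarks: ATP-challenged DMSO wells low, unchallenged DMSO wells high.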
# OX1R antag-2 = OX1R (HCRTR1) antagonists, primary screen, fluorescence, CHO/OX1R cells, Fluo-8 calcium, orexin A; Orexin/Hypocretin receptor type 1 (Homo sapiens), O43613; Fluo-8 calcium fluorescence; inhibition, % at 5 µM; actives 0.43% (n = 330,000);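 active = inhibition above its plate's threshold, mean inhibition of all tested compounds on the plate plus 3 SD, cut at about 37% in these data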;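 also: 0% = orexin A challenge wells and 100% = SB-334867-A antagonist wells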
# GPR7 antag = GPR7 receptor antagonists, primary screen, cell-based, fluorescence, single concentration. Neuropeptides B/W receptor type 1 (Homo sapiens), P48145. GPR7-expressing cells, fluorescence antagonist assay. inhibition, % at 4.4 µM. actives 1.1% (n = 290,000). AID 1861, 2009; in the data active = inhibition above about 16%, passing the limit was not always enough;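 also: cells stimulated with the agonist NPW; 0% = agonist with vehicle and 100% = vehicle without agonist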
# Target sequence (P48145 whole entry, looked up): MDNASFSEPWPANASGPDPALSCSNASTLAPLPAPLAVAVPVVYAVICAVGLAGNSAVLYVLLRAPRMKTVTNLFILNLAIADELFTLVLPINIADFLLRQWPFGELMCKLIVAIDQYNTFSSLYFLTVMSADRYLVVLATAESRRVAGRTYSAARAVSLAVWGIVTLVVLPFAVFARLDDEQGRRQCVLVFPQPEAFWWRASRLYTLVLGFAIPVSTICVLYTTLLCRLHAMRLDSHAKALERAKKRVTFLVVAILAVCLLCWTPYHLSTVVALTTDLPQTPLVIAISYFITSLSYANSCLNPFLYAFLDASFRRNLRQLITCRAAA
# GPR7 antag conf = GPR7 receptor antagonists, confirmation, cell-based, fluorescence, single concentration. shares compounds with GPR7 antag. GPR7-expressing cells, calcium fluorescence antagonist mode. inhibition, % at 4.4 µM. actives 52% (n = 2,400); in the data active = inhibition above about 24%;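 also: stimulated with the GPR7 agonist NPW; 0% = agonist plus vehicle and 100% = vehicle alone without agonist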
# MCHR1 antagonist = MCHR1 antagonists in cells, counter-screen for GPR7 antagonist project, cell-based, fluorescence, human. actives 62% (n = 2,400). AID 2148, 2009. inhibition, % at 4.4 µM. shares compounds with GPR7 antag. MCHR1-expressing cells, fluorescence antagonist assay; in the data active = inhibition above about 22%;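 also: 0% = vehicle with agonist and 100% = vehicle without agonist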
# An asterisk follows results filed as active; · = no result shown. Only some compounds are listed: those with a hit (about 3.1% of all), similar ones and a draw of the others.
SMILES,GalR3 antag,OX1R antag-1,CHO parental Ca,OX1R antag-2,GPR7 antag,GPR7 antag conf,MCHR1 antagonist
CC(C)C1C(C#N)=C(N)SC(N)=C1C#N,-5,10,4,-2,-3,·,·
Cc1onc(-c2cccc(Cl)c2Cl)c1C(=O)O/N=C(\N)c1ccc([N+](=O)[O-])o1,-7,28,-2,-23,31*,45*,55*
COC(=O)[C@]12C[C@H](CC(=O)N3CCC(c4ccccc4)CC3)C(=O)N(Cc3ccc4c(c3)OCO4)C1=C[C@H](COCc1ccccc1)O[C@@H]2C,-8,·,·,·,·,·,·
O=[N+]([O-])c1ccc(CN2CCC(Cc3ccccc3)CC2)cc1,-10,·,·,·,26*,13,33*
O=C1c2ccccc2S(=O)(=O)c2cc(N3CCN(c4ccccc4)CC3)ccc21,0,17,-9,-8,·,·,·
CCOc1ccc2c(c1)c1nc3ccccc3nc1n2C,-8,·,·,·,-15,·,·
COc1ccc(-n2nc(C(N)=O)c(O)cc2=O)cc1,-3,10,3,-20,-1,·,·
Cc1nc(SCc2nc3ccc(Cl)cc3[nH]2)c2oc3ccccc3c2n1,8,28,-14,1,·,·,·
COc1ccc(CCNC(=O)CCNS(=O)(=O)c2cccc3nonc23)cc1OC,-3,40,-9,-14,8,·,·
CC(C)(C)n1nnnc1C(c1ccccc1)N1CCN(c2ncc(C(F)(F)F)cc2Cl)CC1 (configuration not stated),2,·,·,·,·,·,·
COc1cc(/C=C/c2nc3ccccc3c(=O)[nH]2)cc(OC)c1OC,-9,7,-15,-16,6,·,·
C=CCc1cccc([C@@H]2[C@@H](C)CC[C@H]3C(=O)N4[C@@H](c5cc(OC)c(OC)c(OC)c5)c5[nH]c6ccccc6c5C[C@H]4C(=O)N23)c1,·,3,-17,-22,33*,8,6
CCC(NC(=O)c1[nH]c(C)c(C(C)=O)c1C)c1ccc(Br)cc1 (configuration not stated),-9,7,-18,-4,29*,-7,10
O=S(=O)(/N=C(/c1ccccc1)N1CCCCCC1)c1ccccc1,-2,22,-6,-21,33*,1,-1
CN(C(=O)COC(=O)c1cc(S(=O)(=O)N2CCOCC2)c(Cl)cc1Cl)C1CCS(=O)(=O)C1 (configuration not stated),-1,20,-5,-2,26*,-7,9
Cc1cc(N2CCCCC2)nc(N)n1,-6,7,2,-15,43*,53*,75*
Cc1ccc(NC(=O)CN(C)C2CCCCC2)cc1Cl,-11,·,·,·,25*,21,24*
CC(=O)c1cccc(NC(=O)c2ccc(N(Cc3ccc(C)cc3)S(C)(=O)=O)cc2)c1,-7,26,7,-3,37*,16,50*
O=C(Nc1ccccc1)Nc1nc(-c2ccccc2)cs1,-1,4,6,21,-5,·,·
Cc1ccccc1N(CC(=O)NC1CCCCC1)C(=O)CCCC(=O)Nc1ccccn1,-11,11,-25,-32,38*,33*,18
COc1ccccc1NC(=O)c1nc(S(=O)(=O)Cc2ccccc2)ncc1Cl,0,9,17,27,32*,41*,30*
COc1ccc(C2NC(=O)NC(C)=C2C(=O)OC2CCC(C)CC2)cc1 (configuration not stated),-9,·,·,·,-27,·,·
Cn1c(N)c(C(=O)COC(=O)/C=C/c2ccc(S(=O)(=O)N3CCOCC3)cc2)c(=O)n(C)c1=O,-5,21,-6,-13,24*,2,11
CCC(=O)N1CCN(c2ccccc2NC(=O)COc2ccc(C(C)C)cc2)CC1,-6,33,-18,-12,27*,18,21
COC(=O)C1CCN(C(c2cc(OC)c(OC)c(OC)c2)c2sc3nc(C)nn3c2O)CC1 (configuration not stated),·,4,5,7,23*,-10,3
